PHOSPHO1 inh: inhibitors of human PHOSPHO1 phosphatase. Q8TCT1. recombinant PHOSPHO1, absorbance phosphatase assay. inhibition, % at 13.3 µM. 290,000 compounds, 1.1% hits; in the data active means inhibition above about 60%
Target sequence (Q8TCT1 whole entry, looked up): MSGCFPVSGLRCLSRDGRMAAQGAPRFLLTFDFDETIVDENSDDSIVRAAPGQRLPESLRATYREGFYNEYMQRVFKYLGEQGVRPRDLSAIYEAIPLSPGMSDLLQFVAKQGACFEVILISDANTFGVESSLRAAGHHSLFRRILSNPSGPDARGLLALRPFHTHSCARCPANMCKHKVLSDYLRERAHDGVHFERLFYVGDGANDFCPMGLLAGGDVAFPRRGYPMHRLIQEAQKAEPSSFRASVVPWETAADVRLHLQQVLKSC
IMP-1 inh-1: blocks Pseudomonas aeruginosa IMP-1 metallo-beta-lactamase. purified IMP-1, nitrocefin hydrolysis, epi-absorbance fluorescence. inhibition, % at 5.6 µM. 290,000 compounds, 0.45% hits. AID 1556;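 active means inhibition above the mean plus 3 SD of all compounds in the same screening run, cut at about 4.5% in these data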
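Assay system: purified IMP-1; Quantity: IMP-1 0.2 nM before substrate addition; Medium: HEPES buffer pH 7.1 with ZnSO4 and Brij 35; Incubation: 15 min enzyme–compound preincubation, then 25 min nitrocefin reaction, 25 °C; Signal: fluorescence quenching readout, ex 480/em 530 nm; Controls: DMSO with and without IMP-1; Repeats: singlicate testing.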
VIM-2 inh: inhibitors of Pseudomonas aeruginosa VIM-2 metallo-beta-lactamase | AID 1527 | 290,000 compounds, 0.89% hits | purified VIM-2, nitrocefin hydrolysis, epi-absorbance fluorescence | inhibition, % at 5.6 µM;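 active means inhibition above the mean of all tested compounds plus 3 SD, cutoff set per screening run, cut at about 7.5% in these data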;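 further: red hydrolysis product quenches plate fluorescence so inhibitors raise well fluorescence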
core dimer inh: HCV core protein dimerization inhibition | TR-FRET GST/Flag-core106 dimerization, 1536-well | inhibition, % at 5 µM | 300,000 compounds, 0.33% hits;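 active means inhibition above the mean of all tested compounds plus 3 SD, set per screening campaign, cut at about 45% in these data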
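assay system = GST-tagged and Flag-tagged HCV core protein residues 1-106 | controls = unlabelled core106 and no-GST-core106 wells | incubation = compound-protein-antibody incubation 4 h at 22.5 °C | probe or stimulus = Eu donor and XL665 acceptor anti-tag antibodies | read-out = % inhibition based on acceptor/donor emission ratio | signal = TR-FRET 671 and 617 nm emission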
NS3 helicase inh: HCV NS3 helicase inhibition; NS3 helicase DNA unwinding, Cy5 molecular beacon fluorescence; inhibition, % at 10.9 µM; 290,000 compounds, 0.56% hits; AID 1800;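 active means inhibition above the mean of all tested compounds plus 3 SD, set per campaign, cut at about 35% in these data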
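System: Hepatitis C virus NS3 helicase domain fragment enzyme | Reagent: Annealed dual-labelled DNA beacon duplex, ATP-started | Compound dosing: 10.9 µM single point, 0.8% DMSO | Incubation: 1 h reaction at 25 °C, ATP-initiated | Technique: Cy5 fluorescence | Evaluation: Percent inhibition from t60/t0 fluorescence ratio | Benchmarks: Low DMSO, high thioflavine S at 110 µM | Replication: Singlicate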
SUMO HTRF inh: inhibitors of human SUMOylation (UBC9); P63279; HTRF SUMOylation assay, SAE1/SAE2 + UBC9, in vitro; inhibition, % at 35 µM; 290,000 compounds, 0.36% hits; in the data active means inhibition above about 50%, passing the limit was not always enough
Target sequence (P63279 whole entry, looked up): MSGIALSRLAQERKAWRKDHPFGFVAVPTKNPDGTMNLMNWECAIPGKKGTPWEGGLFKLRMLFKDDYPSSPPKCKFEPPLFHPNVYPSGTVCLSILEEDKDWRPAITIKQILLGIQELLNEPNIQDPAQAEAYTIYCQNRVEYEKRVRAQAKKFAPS
IMP-1 inh-2: IMP-1 inhibition, counter-screen for VIM-2 inhibitors. shares compounds with VIM-2 inh. 1,300 tested, under 10 active. purified IMP-1, nitrocefin hydrolysis, epi-absorbance fluorescence. inhibition, % at 5.6 µM; call rule not given here
VIM-2 FRET ctr: inhibits VIM-2 in FRET assay to exclude epi-absorbance artifacts | shares compounds with VIM-2 inh | purified VIM-2, CCF2 FRET substrate hydrolysis | inhibition, % at 5.6 µM | 1,300 compounds, 23% hits;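 active means inhibition above the mean of all tested compounds plus 3 SD, cut at about 19% in these data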
TEM-1 inh: TEM-1 inhibition, counter-screen for VIM-2 inhibitors; shares compounds with VIM-2 inh; 1,300 compounds, 3% hits; Purified TEM-1, nitrocefin hydrolysis, epi-absorbance fluorescence; inhibition, % at 5.6 µM; AID 1866;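 active means inhibition above that campaign's mean inhibition plus 3 SD, cut at about 0.46% in these data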
Target sequence (P62593 whole entry, looked up): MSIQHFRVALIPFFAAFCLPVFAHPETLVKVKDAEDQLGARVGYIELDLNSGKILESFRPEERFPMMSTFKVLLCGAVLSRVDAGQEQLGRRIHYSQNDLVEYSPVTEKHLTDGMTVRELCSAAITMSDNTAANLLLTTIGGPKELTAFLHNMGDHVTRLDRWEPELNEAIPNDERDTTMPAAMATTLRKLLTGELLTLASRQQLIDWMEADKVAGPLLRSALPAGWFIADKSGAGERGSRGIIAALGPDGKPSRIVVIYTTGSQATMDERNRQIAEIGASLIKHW
VIM-2 inh conf: confirmation of P. aeruginosa VIM-2 metallo-beta-lactamase inhibitors; shares compounds with VIM-2 inh; purified VIM-2, nitrocefin hydrolysis, epi-absorbance; inhibition, % at 5.6 µM; 1,300 compounds, 96% hits;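 active means inhibition of the VIM-2 beta-lactamase enzyme above about 11% from the earlier first-round screen, limit read from the data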
Numbers stand for hits; . = inactive; / = no result given. The list is not random: actives were taken first. Their share in the collection is about 3.1%.

SMILES	PHOSPHO1 inh	IMP-1 inh-1	VIM-2 inh	core dimer inh	NS3 helicase inh	SUMO HTRF inh	IMP-1 inh-2	VIM-2 FRET ctr	TEM-1 inh	VIM-2 inh conf
O=C(Cc1ccccc1)NCC(=O)Nc1cccc(Cl)c1	.	.	.	.	.	.	/	/	/	/
Cc1nnc(SCc2cc(=O)oc3ccc4ccccc4c23)n1Cc1ccccc1	.	.	.	.	.	.	/	/	/	/
CCc1ccc(-c2csc(NC(=O)C3=NN(c4ccccc4)C(=O)CC3)n2)cc1	.	.	.	.	.	.	/	/	/	/
O=C1C(=O)N(Cc2cccnc2)C(c2ccccn2)/C1=C(/O)c1ccccc1 (stereo unspecified)	.	.	44	.	.	.	.	62	.	50
CCSS(=O)(=O)c1cccc2cccnc12	.	.	23	.	.	.	.	.	.	29
CCOC(=O)C1CCN(C(=O)c2cc(C(C)(C)C)nn2Cc2ccccc2)CC1	.	.	.	.	.	.	/	/	/	/
Cc1cc(-c2n[nH]c(=S)n2/N=C/C(Cl)=C/c2ccccc2)n[nH]1	.	.	.	.	.	.	/	/	/	/
CCCc1cc(=O)oc2c(C)c(OCC(=O)NC3CCN(Cc4ccccc4)CC3)ccc12	.	.	16	.	.	.	.	.	.	27
COc1ccc(C(=O)N2CCC(n3nccc3NC(=O)C3CC3)CC2)c(OC)c1OC	.	.	.	.	.	.	/	/	/	/
Cc1c(OCC(=O)NCCCN2CCCC2=O)ccc2c3c(c(=O)oc12)CCC3	.	.	23	.	.	.	.	.	.	29
O=C(COc1ccc2c3c(c(=O)oc2c1)CCC3)Nc1ccc(CN2CCOCC2)cc1	.	.	18	.	.	.	.	.	.	27
N#Cc1c(N)sc(=S)c2c1CCCCC2	.	.	.	.	.	.	/	/	/	/
CCC(C(=O)Nc1ccc([N+](=O)[O-])cn1)c1ccccc1 (stereo unspecified)	/	.	.	.	.	.	/	/	/	/
CCC(COC)NCc1cn(-c2ccc(OC)cc2)nc1-c1cccc(F)c1 (stereo unspecified)	.	.	.	.	.	.	/	/	/	/
CCCCN(CC)CCCNC(=O)C1CCN(c2ncnc3c2sc2cccc(F)c23)CC1	.	.	30	.	.	.	.	.	.	38
O=c1oc2c3c4c(cc2c2c1CCC2)OCCN4CCC3	.	.	14	.	.	.	.	.	.	37
Cc1cccn2c(=O)c3cc(C(=O)NC4CCCC4)sc3nc12	.	.	17	.	.	.	.	.	.	15
CSc1nc(N2CCOCC2)c2c(c1C#N)CC(C)(C)OC2	.	.	.	.	.	.	/	/	/	/
COc1ccc(Nc2ccc(Nc3ccc(OC)cc3)nn2)cc1	.	.	.	.	.	.	/	/	/	/
CCOC(=O)C1(C)NC(c2cccc(C)c2)C2C(=O)N(c3ccccc3)C(=O)C21 (stereo unspecified)	/	.	.	.	.	.	/	/	/	/
COc1ccc(Cc2nnc(NC(=O)C3CCCO3)s2)cc1OC (stereo unspecified)	.	.	56	.	.	.	.	.	.	.
Oc1ccc(-c2nccc(-c3ccc(F)cc3)n2)cc1	.	.	16	.	.	.	.	.	.	31
O=C(Oc1cccccc1=O)c1ccccc1	.	.	.	.	.	.	/	/	/	/
CCCSc1nc2c(c(=O)[nH]c(=O)n2C)n1Cc1ccc(C)cc1	.	.	.	.	.	.	/	/	/	/
CC(=O)NNc1cc(N2CCOCC2)nc(N2CCOCC2)n1	.	.	.	.	.	.	/	/	/	/
SMILES	PHOSPHO1 inh	IMP-1 inh-1	VIM-2 inh	core dimer inh	NS3 helicase inh	SUMO HTRF inh	IMP-1 inh-2	VIM-2 FRET ctr	TEM-1 inh	VIM-2 inh conf
COc1ccc(Nc2nc(N3CCCC3)c3ccccc3n2)cc1	.	.	19	.	.	.	.	.	.	35
Clc1ccccc1-c1nn2c(-c3ccncc3)nnc2s1	72	.	22	.	.	.	.	.	.	55
CCCOC1CCCN(C(=O)CCc2nnc(CCCCc3ccccc3)o2)C1 (stereo unspecified)	.	.	.	.	.	.	/	/	/	/
COc1cc(OC)c(Nc2cc(C)nc3nc(C)nn23)cc1Cl	.	.	35	.	.	.	.	.	.	44
COc1ccc(-c2cc(=O)oc3c(O)c(O)ccc23)cc1	.	.	13	.	.	.	.	.	.	18
Cc1cc(NCCCn2ccnc2)n2c(nc3ccccc32)c1C#N	.	.	82	.	.	.	.	.	.	89
Cc1ccc(N2C(=O)/C(=C/c3ccco3)SC2=S)cc1	.	.	.	.	.	.	/	/	/	/
CN1C(=O)C2(N=c3ccccc3=N2)c2ccccc21	.	.	19	.	.	.	.	.	.	34
Cc1cc(N(C)N)nc(NC(=O)NS(=O)(=O)c2ccccc2Cl)n1	.	.	.	.	.	.	/	/	/	/
O=C(COc1ccc2c3c(c(=O)oc2c1)CCC3)NC1CCN(Cc2ccccc2)CC1	.	.	28	.	.	.	.	.	0.7	39
COCCCn1c(N)c(-c2nc3ccccc3n2C)c2nc3ccccc3nc21	.	.	.	.	.	.	/	/	/	/
Cc1cc(=O)oc2cc(OCC(=O)NC3CCN(Cc4ccccc4)CC3)ccc12	.	.	.	.	.	.	/	/	/	/
Cc1nc(C)c(-c2csc(Nc3cccnc3)n2)s1	.	.	30	.	.	.	.	.	.	45
Cc1cc(Nc2ccc(C)c(C)c2)n2nc(C)nc2n1	.	.	16	.	.	.	.	.	.	34
CCOc1cc(OCC)cc(C(=O)NCc2ccco2)c1	.	.	.	.	.	.	/	/	/	/
c1cncc(Nc2nc(-c3ccncc3)cs2)c1	.	.	16	.	.	.	.	.	.	38
COc1ccc(C(=O)NCC(=O)N2CCN(C(=O)c3ccco3)CC2)cc1	.	.	.	.	.	.	/	/	/	/
S=C(NCc1ccc(Cl)cc1)NN1CCOCC1	.	.	.	.	.	.	/	/	/	/
COc1ccc(C(C(=O)NC2CCCCC2)N(C(=O)CCl)c2cccc(Cl)c2)cc1 (stereo unspecified)	.	.	.	.	.	.	/	/	/	/

Source: PubChem BioAssay (several laboratories)
